A selection: hits, their analogues and other compounds. The true share with any hit is near 2.5%.
SENP1 inh = human SENP1 catalytic domain inhibitors, primary screen, biochemical, FRET, uHTS; Sentrin-specific protease 1 (Homo sapiens), Q9P0U3; recombinant SENP1 catalytic domain, CyPet-SUMO1-YPet FRET cleavage; inhibition, % at 10 µM; hit rate 0.21% among 360,000; AID 624204, 2012;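 active = inhibition at least 30% at 10 µM, raw YFP signal under a set limit, fluorescence ratio 0.5 to 1.5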
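Compound: 10 µM single point, 0.5% DMSO; Test system: hSENP1 catalytic domain, recombinant; Timing: 50 min reaction at room temperature; Technique: FRET, CFP and YFP emission; Control set: no-enzyme wells low, DMSO-plus-enzyme wells high control.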
SENP7 inh = SENP7 protease inhibitors, primary screen, biochemical, luminescence, uHTS. Sentrin-specific protease 7 (Homo sapiens), Q9BQF6. recombinant SENP7, Z-RLRGG-aminoluciferin luminescence, 40 min. inhibition, % at 5 µM. hit rate 1.5% among 330,000;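 active = inhibition above about 50% at the single test dose, limit read from the data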
SENP8 block-1 = human SENP8 protease inhibitors, primary screen, biochemical, fluorescence, Nedd8 protein substrate, uHTS; recombinant SENP8; Sentrin-specific protease 8 (Homo sapiens), Q96LD8; inhibition, % at 20 µM; hit rate 0.64% among 360,000; AID 602440, 2012; in the data active = inhibition mostly above about 40%, no sharp cut-off; inactive = mostly below about 27%
SENP8 block-2 = SENP8 protease inhibitors, primary screen, biochemical, luminescence. purified SENP8, Z-RLRGG-aminoluciferin cleavage. inhibition, % at 10 µM. hit rate 1.2% among 330,000; in the data active = inhibition above about 50%
SENP6 inh = SENP6 protease inhibitors, primary screen, biochemical, luminescence, uHTS; inhibition, % at 10 µM; hit rate 1.8% among 330,000; Sentrin-specific protease 6 (Homo sapiens), Q9GZR1; Recombinant SENP6 catalytic domain, aminoluciferin luminescence;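 active = inhibition above about 50% at the single tested dose, limit read from the data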
Target sequence (Q9GZR1 628-1112 limits assumed): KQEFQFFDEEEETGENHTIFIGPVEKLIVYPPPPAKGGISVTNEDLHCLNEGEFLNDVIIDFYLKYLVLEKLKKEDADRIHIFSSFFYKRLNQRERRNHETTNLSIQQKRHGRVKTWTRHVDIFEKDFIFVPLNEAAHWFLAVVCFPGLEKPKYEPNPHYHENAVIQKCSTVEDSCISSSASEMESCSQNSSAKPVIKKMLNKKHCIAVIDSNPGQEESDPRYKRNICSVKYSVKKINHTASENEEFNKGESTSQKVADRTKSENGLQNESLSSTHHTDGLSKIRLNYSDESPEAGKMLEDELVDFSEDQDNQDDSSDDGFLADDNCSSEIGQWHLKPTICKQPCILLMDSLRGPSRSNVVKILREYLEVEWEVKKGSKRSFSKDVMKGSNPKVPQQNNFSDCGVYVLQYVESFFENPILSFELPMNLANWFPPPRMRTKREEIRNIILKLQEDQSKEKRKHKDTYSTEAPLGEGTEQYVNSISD
SENP8 confirm = SENP8 protease inhibitors, retest, confirmation, biochemical, luminescence, single concentration; shares compounds with SENP7 inh; Recombinant SENP8, Z-RLRGG-aminoluciferin luminescence, 60 min; inhibition, % at 12.5 µM; hit rate 40% among 6,200;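 active = mean inhibition across replicates above about 50%, limit read from the data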
SENP6 conf = SENP6 protease inhibitors, confirmation, biochemical, luminescence, single concentration. shares compounds with SENP7 inh. recombinant SENP6, Z-RLRGG-aminoluciferin luminescence. inhibition, % at 12.5 µM. hit rate 58% among 6,200. AID 488915, 2010
SENP7 confirm = SENP7 protease inhibitors, retest, confirmation, biochemical, luminescence, single concentration; shares compounds with SENP7 inh; recombinant SENP7, Z-RLRGG-aminoluciferin luminescence, 40 min; inhibition, % at 12.5 µM; hit rate 69% among 6,200; AID 488917, 2010
Casp3 SENP sel = caspase-3 protease inhibitors, confirmation, selectivity assay for SENP inhibitor project, biochemical, single concentration. shares compounds with SENP7 inh. purified caspase-3, Z-DEVD-aminoluciferin luminescence, 60 min. inhibition, % at 12.5 µM. hit rate 60% among 6,200. AID 488918, 2010;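 active = mean inhibition above about 50%, limit read from the data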
Luc interf = luminescence interference (SENP counter-screen); hit rate 39% among 6,200; Pre-incubated SENP8/Z-RLRGG-aminoluciferin, luciferase luminescence interference; shares compounds with SENP7 inh; inhibition, % at 12.5 µM;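 active = mean inhibition above about 50% when retested at one dose, limit read from the data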
A number is an active result; n = inactive; x = not tested or not shown.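 The calls were made as follows, unless noted: active = mean inhibition above about 50% in the one-dose retest (limit read from the data); inactive = the rest.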

SMILES	SENP1 inh	SENP7 inh	SENP8 block-1	SENP8 block-2	SENP6 inh	SENP8 confirm	SENP6 conf	SENP7 confirm	Casp3 SENP sel	Luc interf
O=C(CSCc1ccc(Br)cc1)Nc1ccccc1C(=O)N1CCOCC1	n	n	n	n	n	x	x	x	x	x
N/C(=N\OC(=O)c1ccccc1)c1ccncc1	n	n	n	n	n	x	x	x	x	x
O=c1cc(/C=C/c2ccccc2)oc2ccccc12	n	n	n	55	62	n	78	93	64	73
Cc1ccccc1-c1cc(-c2ccccc2O)on1	n	97	n	81	91	95	96	100	84	93
Cc1ncoc1C(=O)Nc1cccc(Cl)c1	n	64	n	n	50	60	58	86	80	57
COc1cc(CN2C[C@@H](CO)O[C@@H](n3cnc4c(NCCN(C)C)ncnc43)C2)cc(OC)c1OC	n	x	n	x	x	x	x	x	x	x
Nc1ccccc1C(=O)Nc1cccc(C(=O)O)c1	n	n	n	92	95	96	97	101	82	96
O=S(=O)(/N=C(/Nc1ccccc1F)c1ccccc1)c1ccccc1	n	n	n	n	n	x	x	x	x	x
O=C(Nc1ccc(CSc2ccccc2)cc1)c1ccco1	n	89.4	n	69.0	84.1	n	62.7	95.2	71.6	n
O=C(Nc1ccc(Br)c(Cl)c1)c1ccco1	n	70.3	n	n	84.0	61.0	58.2	84.4	n	68.7
C/C(=N\NC(=O)Cc1csc(N2CCOCC2)n1)c1ccccc1	n	n	n	n	n	x	x	x	x	x
Cn1cc(-c2ccc(C(=O)Nc3cccc(Oc4ccccc4)c3)c3occc23)cn1	n	x	n	x	x	x	x	x	x	x
COC(=O)c1ccc(-c2ccc(F)cc2)nc1C	n	53	n	n	62	n	n	77	n	n
O=C1/C(=C/c2ccccc2Cl)SC(=S)N1CCCC(=O)N(CCO)c1ccccc1	n	n	n	n	n	x	x	x	x	x
COc1ccc(NC2CCCN(C(=O)CCN3Cc4ccccc4C3=O)C2)cc1 (stereo not given)	n	n	n	n	n	x	x	x	x	x
O=C(CN1CCN(S(=O)(=O)c2ccc(F)cc2)CC1)Nc1ccc(Cl)cn1	n	n	n	n	n	x	x	x	x	x
O=C(Nc1nnc(CCc2ccccc2)s1)c1cccc(F)c1	n	61.0	n	n	n	n	n	n	n	n
C/C=C/c1ccc(O)c(OC)c1	n	n	n	n	n	x	x	x	x	x
CC(=O)Nc1cc([N+](=O)[O-])ccc1OCc1ccccc1	n	x	n	x	x	x	x	x	x	x
Cc1nnc(N2C(=O)C(O)=C(C(=O)c3ccco3)C2c2ccc(C(C)(C)C)cc2)s1 (stereo not given)	n	n	n	n	86	n	n	n	n	n
Cc1ccc(N=Nc2c(N)[nH]n3c(=O)cc(C)nc23)cc1	n	x	n	x	x	x	x	x	x	x
Cc1cc(C(O)c2ncc(-c3ccccc3)[nH]2)ccc1F (stereo not given)	n	x	n	x	x	x	x	x	x	x
CN(C(=O)c1ccc(NC(=O)Cc2ccccc2)cc1)c1ccccc1	n	61	n	n	54	n	n	74	65	59
COc1ccc(NC(=O)c2cc(-c3cc(Cl)ccc3OC)n[nH]2)cc1OC	n	x	n	x	x	x	x	x	x	x
CCN(CC(=O)Nc1ccc(NC(C)=O)cc1)C(=O)C1CC1	n	x	n	x	x	x	x	x	x	x
SMILES	SENP1 inh	SENP7 inh	SENP8 block-1	SENP8 block-2	SENP6 inh	SENP8 confirm	SENP6 conf	SENP7 confirm	Casp3 SENP sel	Luc interf
CSCCC(NC(=O)OC(C)(C)C)C(=O)Oc1ccc2c(=O)c(-c3ccc4c(c3)OCCO4)coc2c1 (stereo not given)	n	n	n	n	61.8	n	n	57.6	76.0	n
Cc1ccc2cc3c(=O)n(C)cc(C=O)c3nc2c1	n	x	n	x	x	x	x	x	x	x
CCCOc1ccc(C(=O)NC(=S)Nc2nc3ccccc3s2)cc1	n	92	n	n	n	n	n	n	n	n
N/C(=N\OC(=O)COc1ccc2ccccc2c1)c1cccnc1	n	n	n	n	n	x	x	x	x	x
Cc1cccc(C)c1OCc1cc(C(=O)N2CCN(c3ccc(F)cc3)CC2)no1	n	n	n	n	55.2	n	n	81.4	63.8	59.1
CCc1ccc(-c2ccc(C(=O)O)cc2)nc1	n	65	n	n	n	76	74	94	91	75
COc1cccc(NC(=O)N2CCc3ccccc3C2)c1	n	53	n	n	53	n	n	80	70	56
CC(C)COC(=O)c1ccc2c(c1O)C(=O)c1ccccc1C2=O	n	93	n	n	81	85	88	95	59	52
Cc1ncc(CN2CCCC(C(=O)Nc3ccc(-c4cccc(F)c4)cc3)C2)n1C (stereo not given)	n	n	n	n	n	x	x	x	x	x
N/C(=N\OC(=O)c1ccc(Br)cc1)c1ccncc1	n	62.1	n	n	58.5	n	n	70.9	67.9	n
COc1ccccc1NC(=O)c1cc2ccccc2o1	n	n	n	n	57	n	n	78	n	54
Cc1cccc(NC(=O)C(=O)NCC2CCCN2S(=O)(=O)c2ccccc2)c1 (stereo not given)	n	n	n	n	n	x	x	x	x	x
CC(NC(=O)c1ccc2ccccc2n1)c1ccc(Br)cc1 (stereo not given)	n	n	n	n	n	x	x	x	x	x
C1=CC2=NC34CCCCC3CC3=C(CCCC3)N4C2=CC1=NC1CCCCC1 (stereo not given)	n	n	n	n	51.2	n	n	n	n	n
CC(=O)NC1Sc2ccccc2N=C1c1ccccc1 (stereo not given)	n	85	n	84	89	n	69	97	66	n
NC(=O)c1ccc(NC(=O)COC(=O)CCC2CCCC2)cc1	n	x	n	x	x	x	x	x	x	x
CCOc1ccc(N2C(=O)CCC2=O)cc1	n	n	n	n	n	x	x	x	x	x
COc1cccc(C(=O)NCC(=O)N2CCN(c3ccc(C(F)(F)F)cn3)CC2)c1	n	n	n	n	n	x	x	x	x	x
O=C(Nc1ccccc1)c1ccc(NC(=O)C2CC2)cc1	n	61.9	n	n	57.9	n	n	66.6	63.6	n

High-throughput results from PubChem BioAssay.
